Assay results gathered from unrelated publications.
Long-chain-fatty-acid--AMP ligase FadD28: Long-chain-fatty-acid--AMP ligase FadD28 (Mycobacterium tuberculosis, UniProt P9WQ59)
HTR7: 5-hydroxytryptamine receptor 7 (HTR7, Homo sapiens, UniProt P34969)
Neuronal acetylcholine receptor subunit alpha-4/beta-2: Neuronal acetylcholine receptor subunit alpha-4/beta-2 (Mus musculus, UniProt O70174+Q9ERK7)

| Compound | target | test | conditions | endpoint | value |
| --- | --- | --- | --- | --- | --- |
| N#Cc1ccc(C(=O)NOCc2ccc(C(F)(F)F)cc2)cc1 | NAD-dependent protein deacylase sirtuin-6 (SIRT6, Homo sapiens, UniProt Q8N6T7) | enzyme activity, inhibitor, fluorescence | – | IC50 | 14900 nM |
| CCCCCCCCCCCC(=O)NS(=O)(=O)OC[C@H]1O[C@@H](n2cnc3c(N)ncnc32)[C@H](O)[C@@H]1O | Long-chain-fatty-acid--AMP ligase FadD28 | enzyme activity, inhibitor | – | Ki | 6000 nM |
| CCCCCCCCCCCCCC(=O)NS(=O)(=O)OC[C@H]1O[C@@H](n2cnc3c(N)nc(C#CCOCCOCCOCCNC(=O)c4ccc(C(=O)O)c(-c5c6ccc(=[N+](C)C)cc-6oc6cc(N(C)C)ccc56)c4)nc32)[C@H](O)[C@@H]1O | Long-chain-fatty-acid--AMP ligase FadD28 | binding, FP | – | Kd | 245 nM |
| CC[C@@H](CO)NC(=O)[C@@H]1C=C2c3cccc4c3c(cn4C)C[C@H]2N(C)C1 | HTR7 | ligand displacement, radioligand | cell membranes | Ki | 32 nM |
| CNC(C)C/C=C/c1cncc(C#Cc2ccccc2)c1 (stereo not drawn) | Neuronal acetylcholine receptor subunit alpha-4/beta-2 | ligand displacement, radioligand | cell membranes | Ki | 134 nM |
| FC(F)(F)c1cccc(N2CCNCC2)c1 | HTR7 | ligand displacement, radioligand | cell membranes | Ki | 1620 nM |
| CN1[C@@H]2CC[C@H]1C=C(c1cncc(Br)c1)C2 | Neuronal acetylcholine receptor subunit alpha-4/beta-2 | ligand displacement, radioligand | cell membranes | Ki | 2.31 nM |
| CCCCCCCCCCCCCC(=O)NS(=O)(=O)OC[C@H]1O[C@@H](n2cnc3c(N)ncnc32)[C@H](O)[C@@H]1O | Long-chain-fatty-acid--AMP ligase FadD28 | binding, ITC | – | Kd | 365 nM |
| CN(C)CCc1c[nH]c2ccccc12 | HTR7 | ligand displacement, radioligand | – | Ki | 210 nM |
